Measured values taken from ChEMBL document CHEMBL3259663, “3-Amido-3-aryl-piperidines: A Novel Class of Potent, Selective, and Orally Active GlyT1 Inhibitors” (ACS Med Chem Lett, 2014).

Columns and labels:
[1] = tested on: Salmonella typhimurium; experiment: Genotoxicity in Salmonella typhimurium by Ames test; format: toxicity, organism-based; conditions: salmonella enterica subsp. enterica serovar typhimurium
[2] = biological target: Cytochrome P450 2C9 (Homo sapiens, UniProt P11712); experiment: Inhibition of CYP2C9 (unknown origin); format: ADME
[3] = Genotoxicity in micronucleus (unknown origin) by MNT test
[4] = tested on: Mus musculus; experiment: Inhibition of L687414-induced hyperlocomotion in po dosed mouse assessed horizontal activity; format: functional
How it was run: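 Oral dosing in mice against L-687,414-induced hyperlocomotion. Horizontal activity counts recorded over 60 min, mean per group, n = 8 per group. ID₅₀ is the dose producing 50% inhibition of the hyperlocomotion.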

[5] = Oral bioavailability in mouse at 7.7 mg/kg; format: ADME, organism-based; conditions: in vivo
How it was run: (§1)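 Mouse PK after a 7.7 mg/kg oral dose. Brain/plasma ratio taken at 1.5 h. Values are the average of two independent experiments.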

[6] = tested on: Brain; experiment: Effect on brain glycine level in rat striatum at 10 mg/kg, po; format: functional
How it was run: (§2)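 Rat striatal microdialysis after a 10 mg/kg oral dose. Extracellular glycine measured as fold over basal levels, with sampling stopped at 3 h. Plasma and brain exposures determined at 3 h post-dose. n = 6.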

[7] = tested on: MDR1 (P-gp); experiment: Efflux ratio of permeability in pig LLC-PK1 cells expressing human MDR1; format: ADME, cell-based, Sus scrofa
How it was run: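 Efflux ratio measured in LLC-PK1 cells stably expressing human MDR1 or mouse MDR1A.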

[8] = Volume of distribution at steady state in mouse at 1.7 mg/kg, iv; format: ADME, organism-based; design: dose 1.7 mg/kg, route intravenous; conditions: in vivo, read-out: Vdss
How it was run: (§3)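 Mouse PK, single iv dose of 1.7 mg/kg. Values are the average of two independent experiments.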

[9] = biological target: T1, Sodium- and chloride-dependent glycine transporter 1 (Mus musculus, UniProt P28571); experiment: Inhibition of mouse GlyT1
T1 sequence (P28571 whole entry): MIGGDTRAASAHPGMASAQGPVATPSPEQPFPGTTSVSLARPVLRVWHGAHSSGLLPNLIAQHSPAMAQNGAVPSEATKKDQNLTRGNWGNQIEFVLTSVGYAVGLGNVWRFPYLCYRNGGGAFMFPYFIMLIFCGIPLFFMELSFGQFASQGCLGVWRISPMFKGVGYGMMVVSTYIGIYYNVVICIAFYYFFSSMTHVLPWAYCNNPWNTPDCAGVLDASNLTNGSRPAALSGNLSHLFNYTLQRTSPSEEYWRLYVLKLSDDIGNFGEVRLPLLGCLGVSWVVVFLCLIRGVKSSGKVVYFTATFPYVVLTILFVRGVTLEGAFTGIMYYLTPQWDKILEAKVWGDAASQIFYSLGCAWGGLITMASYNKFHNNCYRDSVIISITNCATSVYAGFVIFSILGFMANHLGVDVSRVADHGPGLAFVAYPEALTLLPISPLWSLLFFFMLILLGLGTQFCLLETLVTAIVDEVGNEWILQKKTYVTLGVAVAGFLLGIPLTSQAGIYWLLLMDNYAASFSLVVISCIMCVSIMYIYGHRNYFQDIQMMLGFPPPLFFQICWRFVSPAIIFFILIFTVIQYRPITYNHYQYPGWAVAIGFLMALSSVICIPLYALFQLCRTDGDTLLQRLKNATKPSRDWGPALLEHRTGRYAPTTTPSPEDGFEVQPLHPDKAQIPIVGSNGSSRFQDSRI

[10] = Ratio of drug level in rat brain after 3 hrs to EC50 for human GlyT1 by [3H]glycine uptake assay
[11] = biological target: Cytochrome P450 3A4 (Homo sapiens, UniProt P08684); experiment: Inhibition of CYP3A4 (unknown origin); format: ADME
[12] = Fraction unbound in mouse at 7.7 mg/kg, po; format: ADME, organism-based; design: dose 7.7 mg/kg, route oral; conditions: in vivo, read-out: PPB; how it was run: as §1
[13] = Dissociation constant, pKa of the compound by capillary electrophoresis; format: physicochemical
How it was run: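 pKa determined by capillary electrophoresis.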

[14] = biological target: T2, Sodium- and chloride-dependent glycine transporter 1 (Homo sapiens, UniProt P48067); experiment: Inhibition of human GlyT1 expressed in cells assessed as [3H]glycine uptake; format: cell-based
T2 sequence (P48067 whole entry): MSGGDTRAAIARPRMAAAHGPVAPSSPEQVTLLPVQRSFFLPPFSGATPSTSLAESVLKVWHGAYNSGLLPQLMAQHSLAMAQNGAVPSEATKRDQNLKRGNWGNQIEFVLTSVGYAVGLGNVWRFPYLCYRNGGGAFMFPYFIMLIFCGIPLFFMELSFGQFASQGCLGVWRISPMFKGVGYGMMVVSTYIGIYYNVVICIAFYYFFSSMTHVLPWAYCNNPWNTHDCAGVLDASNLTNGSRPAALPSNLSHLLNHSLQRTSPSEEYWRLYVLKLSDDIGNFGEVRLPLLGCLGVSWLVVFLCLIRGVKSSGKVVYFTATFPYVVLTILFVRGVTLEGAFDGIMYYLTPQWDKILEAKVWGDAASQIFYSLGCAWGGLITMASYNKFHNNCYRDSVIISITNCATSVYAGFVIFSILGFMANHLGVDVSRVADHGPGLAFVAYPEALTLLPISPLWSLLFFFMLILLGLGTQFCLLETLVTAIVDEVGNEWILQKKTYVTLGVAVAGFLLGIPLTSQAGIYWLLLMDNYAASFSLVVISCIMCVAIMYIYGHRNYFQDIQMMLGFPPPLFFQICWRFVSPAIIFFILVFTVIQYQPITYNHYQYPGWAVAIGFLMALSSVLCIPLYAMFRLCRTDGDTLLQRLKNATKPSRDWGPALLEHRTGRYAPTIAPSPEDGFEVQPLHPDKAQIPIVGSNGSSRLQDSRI
How it was run: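 [³H]-glycine uptake inhibition in cells transfected with human GlyT1. EC₅₀ values are the average of at least two independent experiments.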

[15] = Clearance in mouse at 1.7 mg/kg, iv; format: ADME, organism-based; design: dose 1.7 mg/kg, route intravenous; conditions: in vivo; how it was run: as §3
[16] = Intrinsic clearance in mouse liver microsomes; format: ADME; conditions: read-out: CLH
[17] = tested on: Striatum; experiment: Maximal induction of extracellular glycine level in rat striatum at 10 mg/kg, po relative to basal level; format: functional; how it was run: as §2
[18] = Intrinsic clearance in human liver microsomes; format: ADME; conditions: read-out: CLH
[19] = tested on: Striatum; experiment: Induction of extracellular glycine level in rat striatum at 10 mg/kg, po after 3 hrs relative to basal level; format: functional; how it was run: as §2
[20] = Octanol-phosphate buffer partition coefficient, log D of the compound at pH 7.4; format: physicochemical
How it was run: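 Distribution coefficient measured between 1-octanol and phosphate buffer at pH 7.4.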

[21] = Ratio of drug level from brain to plasma rat at 10 mg/kg, po; format: ADME, organism-based; design: dose 10 mg/kg, route oral; conditions: brain and plasma, read-out: BPR; how it was run: as §2
[22] = tested on: Striatum; experiment: Effect on plasma glycine level in rat striatum at 10 mg/kg, po; format: functional; how it was run: as §2

Cytochrome P450 3A4, sequence (P08684 whole entry): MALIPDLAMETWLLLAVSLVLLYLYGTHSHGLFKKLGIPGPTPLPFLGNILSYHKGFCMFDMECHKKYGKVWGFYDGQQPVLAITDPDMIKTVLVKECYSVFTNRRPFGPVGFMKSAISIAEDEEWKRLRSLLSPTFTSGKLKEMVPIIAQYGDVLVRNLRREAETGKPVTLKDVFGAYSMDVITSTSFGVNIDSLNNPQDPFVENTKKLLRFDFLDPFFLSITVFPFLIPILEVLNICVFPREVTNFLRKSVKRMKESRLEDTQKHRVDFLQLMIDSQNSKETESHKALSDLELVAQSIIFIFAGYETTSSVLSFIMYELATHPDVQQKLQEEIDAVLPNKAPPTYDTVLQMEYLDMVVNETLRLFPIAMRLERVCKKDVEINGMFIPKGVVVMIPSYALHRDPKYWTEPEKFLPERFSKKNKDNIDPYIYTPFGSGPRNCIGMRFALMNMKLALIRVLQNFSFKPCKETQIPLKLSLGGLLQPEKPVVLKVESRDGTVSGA
Cytochrome P450 2C9, sequence (P11712 whole entry): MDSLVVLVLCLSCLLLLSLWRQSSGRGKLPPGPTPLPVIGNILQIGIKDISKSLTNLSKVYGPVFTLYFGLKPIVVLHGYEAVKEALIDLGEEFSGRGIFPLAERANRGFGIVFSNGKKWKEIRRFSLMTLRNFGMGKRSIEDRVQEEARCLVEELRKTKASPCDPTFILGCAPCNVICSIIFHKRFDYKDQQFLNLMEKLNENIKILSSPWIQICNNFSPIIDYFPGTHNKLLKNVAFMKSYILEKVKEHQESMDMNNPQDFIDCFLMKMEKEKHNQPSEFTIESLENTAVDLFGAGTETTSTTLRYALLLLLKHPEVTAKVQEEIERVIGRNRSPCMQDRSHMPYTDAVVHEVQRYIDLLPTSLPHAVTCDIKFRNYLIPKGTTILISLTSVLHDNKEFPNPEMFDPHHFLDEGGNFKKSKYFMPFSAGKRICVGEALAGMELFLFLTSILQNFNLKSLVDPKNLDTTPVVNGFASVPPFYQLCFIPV

- IC50 [2]: > 50000 nM
- bioavailability [5]: 100%
- efflux ratio [7]: 0.9
- Vd [8]: 8 L/kg
- EC50 [9]: 5 nM
- IC50 [11]: > 50000 nM
- fraction unbound [12]: 0.017
- pKa [13]: 7.72
- EC50 [14]: 10 nM
- clearance [15]: 54 mL/min/kg
- microsomal CLint [16]: 54 µL/min/mg
- microsomal CLint [18]: 19 µL/min/mg
- logD [20]: 3.12
- Kp [21]: 0.08
Compound: COc1cc(C(F)(F)F)cc(SC)c1C(=O)N[C@@]1(c2ccccc2)CCCN(C)C1
- Activity [1]: Non-toxic
- Activity [3]: Non-toxic
- inhibition [4]: Dose-dependent effect
- ED50 ([4]; read-out: ID50 (the source's name)): 1.5 mg/kg
- Activity [6]: 60 ng/mL
- Ratio [10]: 13
- fold change (FC) [17]: 1.7
- fold change (FC) [19]: 1.5
- Activity [22]: 713 ng/mL
